Reference: ChEMBL document CHEMBL2062426 (J Med Chem, 2012)

Key:
Neutrophil collagenase = Neutrophil collagenase (Homo sapiens, UniProt P22894); assay: Inhibition of MMP8 using (7-methoxycoumarin-4-yl)acetyl-Pro-Leu-Gly-Leu-(3-(2,4-dinitrophenyl)-L-2,3-diaminopropionyl)Ala-Arg-NH2 as substrate incubated for 30 mins prior to substrate addition measured for 10 mins by fluorometry
How it was run: (§1)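 Activated MMP-8 or MMP-9 (2 nM) was preincubated with inhibitor (10 pM–1 mM) in 50 mM Tris-HCl pH 7.5 with 0.2 M NaCl, 5 mM CaCl2, 20 μM ZnSO4 and 0.05% Brij 35 at 37 °C for 30 min. Fluorogenic substrate (10 μL of 50 μM into 90 μL) was then added. Rates from the first 10 min were plotted against inhibitor concentration, and values are the mean of three experiments.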

[1] = target: Matrix metalloproteinase-9 (Homo sapiens, UniProt P14780); assay: Inhibition of MMP9 using (7-methoxycoumarin-4-yl)acetyl-Pro-Leu-Gly-Leu-(3-(2,4-dinitrophenyl)-L-2,3-diaminopropionyl)Ala-Arg-NH2 as substrate incubated for 30 mins prior to substrate addition measured for 10 mins by fluorometry; how it was run: as §1
Collagenase 3 = Collagenase 3 (Homo sapiens, UniProt P45452); assay: Inhibition of MMP13 using (7-methoxycoumarin-4-yl)acetyl-Pro-Leu-Gly-Leu-(3-(2,4-dinitrophenyl)-L-2,3-diaminopropionyl)Ala-Arg-NH2 as substrate incubated for 30 mins prior to substrate addition measured for 10 mins by fluorometry
[2] = target: 72 kDa type IV collagenase (Homo sapiens, UniProt P08253); assay: Inhibition of MMP2 using (7-methoxycoumarin-4-yl)acetyl-Pro-Leu-Gly-Leu-(3-(2,4-dinitrophenyl)-L-2,3-diaminopropionyl)Ala-Arg-NH2 as substrate incubated for 30 mins prior to substrate addition measured for 10 mins by fluorometry
Sequence of 72 kDa type IV collagenase (P08253 whole entry): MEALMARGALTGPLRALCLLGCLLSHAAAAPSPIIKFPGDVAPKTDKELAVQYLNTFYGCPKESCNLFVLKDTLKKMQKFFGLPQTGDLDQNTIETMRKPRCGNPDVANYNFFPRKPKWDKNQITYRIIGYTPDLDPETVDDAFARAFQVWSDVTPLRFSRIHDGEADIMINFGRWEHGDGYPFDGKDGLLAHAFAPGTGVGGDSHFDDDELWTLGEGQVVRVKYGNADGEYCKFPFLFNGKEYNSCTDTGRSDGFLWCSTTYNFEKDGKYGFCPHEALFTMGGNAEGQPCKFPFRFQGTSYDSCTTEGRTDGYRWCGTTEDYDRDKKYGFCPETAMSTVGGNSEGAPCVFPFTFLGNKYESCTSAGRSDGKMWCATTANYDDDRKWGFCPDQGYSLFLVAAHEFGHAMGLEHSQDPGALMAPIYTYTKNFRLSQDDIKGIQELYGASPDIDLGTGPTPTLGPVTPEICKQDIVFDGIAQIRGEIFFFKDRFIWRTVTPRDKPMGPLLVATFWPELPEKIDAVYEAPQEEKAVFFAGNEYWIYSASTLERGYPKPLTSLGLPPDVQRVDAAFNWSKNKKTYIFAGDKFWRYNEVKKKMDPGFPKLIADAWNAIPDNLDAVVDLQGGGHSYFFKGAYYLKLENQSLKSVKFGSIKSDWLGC

Sequence of Neutrophil collagenase (P22894 whole entry): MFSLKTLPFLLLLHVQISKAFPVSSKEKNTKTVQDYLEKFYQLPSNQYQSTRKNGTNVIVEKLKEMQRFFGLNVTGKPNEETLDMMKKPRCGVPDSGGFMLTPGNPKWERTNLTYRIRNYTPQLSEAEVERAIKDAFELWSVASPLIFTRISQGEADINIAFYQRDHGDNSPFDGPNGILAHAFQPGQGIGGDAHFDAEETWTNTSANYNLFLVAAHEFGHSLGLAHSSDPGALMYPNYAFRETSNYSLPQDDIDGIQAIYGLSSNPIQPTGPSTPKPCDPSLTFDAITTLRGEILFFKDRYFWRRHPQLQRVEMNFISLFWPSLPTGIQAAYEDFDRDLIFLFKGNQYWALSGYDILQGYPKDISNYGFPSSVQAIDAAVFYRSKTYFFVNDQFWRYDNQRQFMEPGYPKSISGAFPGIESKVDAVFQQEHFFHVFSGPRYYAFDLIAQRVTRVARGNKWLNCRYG
Sequence of Matrix metalloproteinase-9 (P14780 whole entry): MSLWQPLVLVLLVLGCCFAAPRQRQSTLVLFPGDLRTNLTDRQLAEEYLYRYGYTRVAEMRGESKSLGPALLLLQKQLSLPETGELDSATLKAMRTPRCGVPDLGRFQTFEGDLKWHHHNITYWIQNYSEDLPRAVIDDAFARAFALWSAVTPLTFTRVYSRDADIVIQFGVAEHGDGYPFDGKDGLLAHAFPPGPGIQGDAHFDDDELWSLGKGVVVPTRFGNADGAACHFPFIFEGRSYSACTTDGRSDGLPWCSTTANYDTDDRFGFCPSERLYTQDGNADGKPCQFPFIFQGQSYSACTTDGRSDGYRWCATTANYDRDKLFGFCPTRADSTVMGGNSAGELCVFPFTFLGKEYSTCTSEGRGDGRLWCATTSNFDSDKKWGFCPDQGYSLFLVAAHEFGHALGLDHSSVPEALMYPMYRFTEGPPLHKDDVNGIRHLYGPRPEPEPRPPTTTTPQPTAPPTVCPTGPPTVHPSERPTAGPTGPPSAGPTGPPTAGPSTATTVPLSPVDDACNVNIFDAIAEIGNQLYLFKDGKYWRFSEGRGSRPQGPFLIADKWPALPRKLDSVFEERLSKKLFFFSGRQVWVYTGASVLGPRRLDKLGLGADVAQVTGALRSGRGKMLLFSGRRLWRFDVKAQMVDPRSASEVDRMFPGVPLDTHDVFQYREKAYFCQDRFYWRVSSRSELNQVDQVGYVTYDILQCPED

| IC50 (Neutrophil collagenase) [nM] | IC50 [1] [nM] | IC50 (Collagenase 3) [nM] | IC50 [2] [nM] | Compound |
| --- | --- | --- | --- | --- |
| 0.5 | 0.6 | 0.5 | 0.2 | COc1ccc(S(=O)(=O)N(Cc2cn([C@@H]3O[C@H](CO)[C@@H](O)[C@H](O)[C@H]3F)nn2)[C@@H](C(=O)NO)C(C)C)cc1 |
| > 100000 | > 100000 | > 100000 | > 100000 | COc1ccc(S(=O)(=O)N(Cc2cn(CCOCCOCCOCCn3cc(CN([C@@H](C(=O)NO)C(C)C)S(=O)(=O)c4ccc(OC)cc4)nn3)nn2)[C@@H](C(=O)NO)C(C)C)cc1 |
